The source of these data is ChEMBL document CHEMBL4118256, “Second Generation of Mannich Base-Type Derivatives with in Vivo Activity against Trypanosoma cruzi” (J Med Chem, 2018).

The source made the active and inactive calls. The calls are words filed in the database; no cut-off is given here.

A word on the IC50: it is the concentration at which inhibition is half-maximal. As a reminder, the inhibition is the share of the control response that was lost under treatment.

For data set [1], the system named is Trypanosoma cruzi. In words: Trypanocidal activity against Trypanosoma cruzi MHOM/Pe/2011/Arequipa DTU 5 epimastigotes after 48 hrs by resazurin dye based assay. It is filed as functional, organism-based. The conditions noted are these: MHOM/Pe/2011/Arequipa DTU 5, 48 h. In a few lines:
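Exponential-phase epimastigotes were seeded at 5×10^5 mL^-1 with compounds at 100–0.2 µM (DMSO 0.01% v/v) at 28 °C. After 48 h, resazurin was added for another 24 h. SDS was then added and absorbance read at 570 and 600 nm.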
(Resazurin is reduced to fluorescent resorufin, in cell work by metabolically active cells.)

The test system of data set [2] is Vero. In words: Cytotoxicity against African green monkey Vero cells assessed as reduction in cell viability after 72 hrs by resazurin dye based assay. Particulars: Chlorocebus sabaeus. Put shortly: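 Vero monkey kidney cells grown at 37 °C, 5 % CO2, in RPMI with 10 % heat-inactivated FBS. Seeded at 1.25 × 10^4 mL-1 with compound at 1000 to 1 µM (DMSO 0.01 % v/v). After 48 h, resazurin added for a further 24 h, then SDS. Absorbance read at 570/600 nm. IC50 from triplicates in four separate determinations.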

A short description of data set [3]: Selectivity index, ratio of IC50 for African green monkey Vero cells to IC50 for Trypanosoma cruzi IRHOD/CO/2008/SN3 DTU 1 epimastigotes. It is filed as toxicity. The conditions noted are these: read-out: Ratio IC50. Put shortly:
(§1)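 SI is Vero IC50 divided by the IC50 for the stated parasite form. For Vero cytotoxicity, cells were seeded at 1.25×10^4 mL^-1 with compounds at 1000–1 µM, incubated 48 h, then given resazurin for a further 24 h (72 h total), with absorbance read at 570/600 nm. Triplicate, four determinations.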

Data set [4] can be described thus: Selectivity index, ratio of IC50 for African green monkey Vero cells to IC50 for Trypanosoma cruzi TINF/CH/1956/Tulahuen DTU 6 epimastigotes. It is filed as toxicity. Particulars: read-out: Ratio IC50. In a few lines: as §1
For data set [5], the system named is Trypanosoma cruzi. In words: Trypanocidal activity against Trypanosoma cruzi MHOM/Pe/2011/Arequipa DTU 5 amastigotes infected in African green monkey Vero cells after 72 hrs by Giemsa-staining based microscopic assay. It is filed as functional, organism-based. The conditions noted are these: MHOM/Pe/2011/Arequipa DTU 5, Vero. Put shortly:
(§2)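 Vero cells were seeded at 1×10^4/well on coverslips. After 24 h they were infected with culture-derived trypomastigotes (MOI 1:10, 24 h), then washed. Compounds were added at 100–0.2 µM (DMSO 0.01% v/v) for 72 h at 37 °C, 5% CO2. Slides were methanol-fixed and Giemsa-stained; amastigotes and infected cells were counted over 500 host cells. IC50 was derived by curve fitting; triplicate wells, four separate determinations.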

Data set [6] concerns Trypanosoma cruzi. Description: Trypanocidal activity against Trypanosoma cruzi TINF/CH/1956/Tulahuen DTU 6 amastigotes infected in African green monkey Vero cells after 72 hrs by Giemsa-staining based microscopic assay. It is filed as functional, organism-based. Particulars: TINF/CH/1956/Tulahuen DTU 6, Vero. Put shortly:
as §2

In data set [7] the test system is Trypanosoma cruzi. Description: Trypanocidal activity against Trypanosoma cruzi TINF/CH/1956/Tulahuen DTU 6 trypamastigotes derived from infected Balb/c albino mouse after 24 hrs by resazurin dye based assay. It is filed as functional, organism-based. The conditions noted are these: TINF/CH/1956/Tulahuen DTU 6, 24 h. Put shortly:
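Bloodstream trypomastigotes taken from mice at peak parasitaemia were seeded at 2×10^6 mL^-1 in RPMI with 10% FBS. Compounds were added at 50–0.2 µM and incubated 24 h at 37 °C, 5% CO2, then with resazurin for 4 h. SDS was added and absorbance read at 570/600 nm. IC50 was fitted; triplicate, four separate determinations.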

The nature of data set [8]: Selectivity index, ratio of IC50 for African green monkey Vero cells to IC50 for Trypanosoma cruzi TINF/CH/1956/Tulahuen DTU 6 amastigotes infected in African green monkey Vero cells. The conditions noted are these: read-out: Ratio IC50. It is filed as toxicity. Put shortly:
as §1

Data set [9] relates to Trypanosoma cruzi. Description: Trypanocidal activity against Trypanosoma cruzi MHOM/Pe/2011/Arequipa DTU 5 amastigotes infected in African green monkey Vero cells assessed as reduction in infected cells after 72 hrs by Giemsa-staining based microscopic assay. It is filed as functional, organism-based. Particulars: MHOM/Pe/2011/Arequipa DTU 5, Vero. In a few lines: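 Infected Vero cell cultures were exposed for 72 h to a range of concentrations. Infected cells were counted microscopically on Giemsa-stained preparations and expressed relative to infected untreated controls. Values are means of three separate determinations; IC50 was derived by curve fitting.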

The test system of data set [10] is Mus musculus. In words: Toxicity in Balb/c mouse assessed as reduction in body mass at […], po once daily for 5 consecutive days starting from day 10 post infection relative to control. It is filed as organism-based. On the set-up: scale not given: the % may be the effect or the level left. The conditions noted are these: in vivo. In a few lines:
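Infected female BALB/c mice, six per group, received oral doses of 20 mg·kg^-1/day for 5 consecutive days (total 100 mg·kg^-1) in 5% DMSO/0.5% HPMC vehicle, from day 10 or day 75 pi. Body mass and deaths were monitored during and after treatment.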

Data set [11] relates to Trypanosoma cruzi. Description: Antitrypanosomal activity against Trypanosoma cruzi MHOM/Pe/2011/Arequipa DTU 5 trypamastigotes infected in Balb/c mouse assessed as reduction in splenomegaly at 100 mg/kg, po once daily for 5 consecutive days starting from day 75 post infection measured on day 127 post infection relative to control. It is filed as functional. On the set-up: scale not given: the % may be the effect or the level left.

Data set [12] concerns Mus musculus. Description: Hepatotoxicity in Balb/c mouse infected with Trypanosoma cruzi MHOM/Pe/2011/Arequipa DTU 5 trypamastigotes assessed as change in total bilirubin level at […], po once daily for 5 consecutive days starting from day 10 post infection measured on day 127 post infection by biochemical analysis relative to control. It is filed as toxicity, organism-based. Particulars: in vivo. Put shortly: (§3)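 Serum clinical chemistry in Arequipa-infected female BALB/c mice. Oral 20 mg·kg-1 per day for 5 days, started day 10 or day 75 pi. Samples taken at day 16 pi or day 81 pi, and on necropsy day. Markers: CK-MB and LDH (U/L), AST, ALT and alkaline phosphatase (U/L), total bilirubin. Results scored relative to infected untreated controls; uninfected reference n = 15.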

Data set [13] deals with Mus musculus. In words: Hepatotoxicity in Balb/c mouse infected with Trypanosoma cruzi MHOM/Pe/2011/Arequipa DTU 5 trypamastigotes assessed as change in alkaline phosphatase level at […], po once daily for 5 consecutive days starting from day 75 post infection measured on day 127 post infection by biochemical analysis relative to control. It is filed as toxicity, organism-based. Particulars: in vivo. In a few lines:
as §3

For data set [14], the target named is T1, Superoxide dismutase (Trypanosoma cruzi (strain CL Brener), UniProt Q4DCQ3).
T1 sequence (Q4DCQ3 whole entry): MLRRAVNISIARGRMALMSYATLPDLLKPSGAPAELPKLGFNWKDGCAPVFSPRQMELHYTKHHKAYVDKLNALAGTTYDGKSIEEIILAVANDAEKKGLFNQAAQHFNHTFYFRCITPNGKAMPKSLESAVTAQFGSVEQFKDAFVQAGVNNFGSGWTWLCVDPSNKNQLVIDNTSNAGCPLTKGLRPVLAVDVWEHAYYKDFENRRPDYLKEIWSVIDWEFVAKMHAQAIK
Description: Inhibition of Trypanosoma cruzi MHOM/Pe/2011/Arequipa DTU 5 epimastigotes Fe-SOD by UV-Visible spectrophotometric method. Put shortly:
(§4)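 SOD activity of parasite Fe-SOD and human CuZn-SOD was measured spectrophotometrically by the Beyer and Fridovich method, with compounds at 1–100 µM. Values are averages of three rate determinations; IC50 was obtained by linear regression and differences were tested by Newman-Keuls.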

Data set [15] concerns the target Superoxide dismutase [Cu-Zn] (Homo sapiens, UniProt P00441). In words: Inhibition of human erythrocyte CuZn-SOD by UV-Visible spectrophotometric method. Put shortly: as §4
For data set [16], the target named is T2, Superoxide dismutase (Trypanosoma cruzi (strain CL Brener)) (UniProt Q4DCQ3).
T2 sequence (whole entry): T1 sequence (Q4DCQ3 whole entry)
In words: Inhibition of Trypanosoma cruzi MHOM/Pe/2011/Arequipa DTU 5 epimastigotes Fe-SOD at 50 uM by UV-Visible spectrophotometric method relative to control. In a few lines:
as §4

Sequence of Superoxide dismutase [Cu-Zn] (P00441 whole entry): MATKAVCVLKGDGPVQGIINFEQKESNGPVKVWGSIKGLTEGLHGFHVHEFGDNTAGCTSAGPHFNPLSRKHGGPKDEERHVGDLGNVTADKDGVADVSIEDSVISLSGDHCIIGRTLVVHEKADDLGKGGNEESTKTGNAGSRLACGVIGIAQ

Consider `COc1ccc(C(=O)CCN2CCN(c3ccc(Cl)cc3)CC2)cc1`, for which the IC50 in data set [1] amounted to 9.5 µM; in data set [2], 300 µM; in data set [5], 3.6 µM; in data set [6], 3.8 µM; in data set [7], 2.9 µM; in [9] it was 6.4 µM. For the same compound, the values for the IC50 in [14] and in [15] were 6.5 µM and 100 µM, respectively. For the same compound, the values for the selectivity ratio in data set [3], in [4] and in data set [8] were 47.8, 40.9 and 78.7, respectively. The Activity in data set [10] is > 10%; in data set [11], 68%; in data set [12] it was < 10%; in data set [13], < 10%. In addition, the inhibition in [16] is 100%.
Turning to `COc1ccc(C(=O)CCN2CCN(c3ccc([N+](=O)[O-])cc3)CC2)cc1`, the IC50 worked out at 31.6 µM in data set [1]; 587 µM in data set [2]; 29.4 µM in data set [5]; 33.6 µM in [6]; 14.5 µM in data set [7]; 47.9 µM in data set [9]. The IC50 in data set [14] was 5 µM; in data set [15], > 100 µM. Also, the selectivity ratio in data set [3] came out at 26.7; in data set [4] it was 15.7; in [8], 17.5. For the same compound, the Activity is on record as > 10% in [10], < 10% in [12] and < 10% in data set [13]. Moreover, the outcome in data set [11] was Active. For the same compound, in data set [16], the inhibition turned out to be 100%.
On to `O=C(Cn1ccnc1[N+](=O)[O-])NCc1ccccc1` [BENZNIDAZOLE], for which the IC50 in [2] was 23.2 µM; in data set [5] it was 8.3 µM; in data set [6], 10 µM; in data set [7], 15.1 µM; in [9], 15.1 µM.
With `COc1ccc(C(=O)CCN2CCN(c3ccc(F)cc3)CC2)cc1`, the half-maximal inhibitory concentration (IC50) came out at 1.4 µM in data set [1]; 55 µM in [2]; 0.6 µM in data set [5]; 1.6 µM in data set [6]; 1.2 µM in data set [7]; 1.9 µM in data set [9]. Besides, the IC50 worked out at 7.8 µM in data set [14] and 146 µM in [15]. Further, the selectivity ratio in data set [3] came to 27.9; in data set [4], 30.2; in data set [8] it was 34.6. Besides, the Activity in data set [10] is on record as > 10%; in [12] it was < 10%; in data set [13], < 10%. The outcome in data set [11] was Active. The compound also yielded an inhibition in [16] of 100%.
